Data taken from ChEMBL document CHEMBL1944612, “Structural modification of ginsenoside Rh(2) by fatty acid esterification and its detoxification property in antitumor” (Bioorg Med Chem Lett, 2012).

Key:
[1] = tested on: Mus musculus; test: Immunostimulatory activity in Kunming mouse xenografted with […] cells assessed as change in thymus mass at 10 mg/kg, po qd for 10 days (reference value: 1.83 +/- 0.85 mg/kg); type: functional
[2] = Growth inhibition of human QSG7701 cells at 50 uM after 48 hrs by MTT assay; conditions: read-out: GI
Procedure, shortened: (§1)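 QSG-7701 human hepatocytes seeded at 5×10^3 cells/mL in 96-well plates. Compounds were dissolved in DMSO and diluted in RPMI 1640 (final DMSO <0.1%), in triplicate, for 48 h. MTT (5 mg/mL stock) was added for 2 h, and formazan was dissolved in DMSO. OD was read at 570 nm (450 nm reference). IC50 is the concentration giving 50% absorbance reduction versus vehicle control.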

[3] = tested on: Mus musculus; test: Toxicity in Kunming mouse xenografted with human H22 cells assessed as change in body weight at 20 mg/kg, po qd for 10 days (reference value: 23.4 +/- 2.8 g); type: organism-based; design: dose 20 mg/kg, route oral; conditions: in vivo, 240 h
[4] = tested on: Mus musculus; test: Immunostimulatory activity in Kunming mouse xenografted with […] cells assessed as change in spleen mass at 5 mg/kg, po qd for 10 days (reference value: 6.61 +/- 1.84 mg/kg); type: functional
[5] = tested on: Mus musculus; test: Immunostimulatory activity in Kunming mouse xenografted with […] cells assessed as change in spleen mass at 10 mg/kg, po qd for 10 days (reference value: 6.61 +/- 1.84 mg/kg); type: functional
[6] = Growth inhibition of human QSG7701 cells after 48 hrs by MTT assay; conditions: QSG7701, 48 h; procedure, shortened: as §1
[7] = tested on: Mus musculus; test: Immunostimulatory activity in Kunming mouse xenografted with […] cells assessed as change in thymus mass at 5 mg/kg, po qd for 10 days (reference value: 1.83 +/- 0.85 mg/kg); type: functional
[8] = tested on: H22 (Mus musculus); test: Antitumor activity against mouse H22 cells xenografted in Kunming mouse assessed as reduction in tumor weight at 5 mg/kg, po qd for 10 days; conditions: 240 h
[9] = tested on: Mus musculus; test: Toxicity in Kunming mouse xenografted with […] cells assessed as change in body weight at 20 mg/kg, po qd for 10 days (reference value: 24.8 +/- 1.1 g); type: organism-based; design: dose 20 mg/kg, route oral; conditions: in vivo, 240 h
[10] = tested on: H22; test: Antitumor activity against human H22 cells xenografted in Kunming mouse assessed as reduction in tumor volume at 20 mg/kg, po qd for 10 days; conditions: 240 h, read-out: INH

Row | Compound | Activity [1] | inhibition at 48 h, 50 µM [2] | Activity [3] | Activity [4] | Activity [5] | IC50 [6] | Activity [7] | inhibition in vivo at 5 mg/kg [8] | Activity [9] | inhibition in vivo at 20 mg/kg [10]
1 | CC(C)=CCC[C@](C)(O)[C@H]1CC[C@]2(C)[C@@H]1[C@H](O)C[C@@H]1[C@@]3(C)CC[C@H](O[C@@H]4O[C@H](CO)[C@@H](O)[C@H](O)[C@H]4O)C(C)(C)[C@@H]3CC[C@]12C [GINSENOSIDE RH2] | 2.09 mg/g | 83% | 23.2 g | 5.48 mg/g | 5.35 mg/g | 37.3 µM | 2.25 mg/g | 53% | – | –
2 | CCCCCCCC(=O)OC[C@H]1O[C@@H](O[C@H]2CC[C@]3(C)[C@H]4C[C@@H](OC(=O)CCCCCCC)[C@@H]5[C@@H]([C@@](C)(O)CCC=C(C)C)CC[C@@]5(C)[C@]4(C)CC[C@H]3C2(C)C)[C@H](O)[C@@H](O)[C@@H]1O | 3.42 mg/g | 18% | – | 5.27 mg/g | 6.31 mg/g | 80.5 µM | 2.15 mg/g | 52% | 27.1 g | –
3 | O=P1(N(CCCl)CCCl)NCCCO1 (configuration not stated) [CYCLOPHOSPHAMIDE ANHYDROUS] | – | – | – | – | – | – | – | – | – | 72%
